The subject of one series is CCRF-CEM. The series can be described thus: Cytotoxicity against human CCRF-CEM cells after 72 hrs by MTT assay. The class given is functional. The settings on record: for CC50: read-out: LC50 (the source's name). A digest of the protocol:
(§1)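 MTT read-out after 72 h exposure at 37 °C in humidified 5% CO2, with five concentrations between 0.01 and 100. GI50 is 50% growth reduction versus untreated controls, TGI is complete growth inhibition, and LC50 is the concentration killing 50% of cells. Minimum three independent experiments.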

The test system of another series is HT-29. Nature of the series: Cytotoxicity against human HT-29 cells after 72 hrs by MTT assay. The class given is functional. To be noted: HT-29, 72 h; for CC50: read-out: LC50 (the source's name). A digest of the protocol:
as §1
On the technique in general: Tetrazolium dyes change colour on reduction, which living cells bring about.

Series [1] can be described thus: Cytotoxicity against human HTB-54 cells after 72 hrs by MTT assay. To be noted: HTB-54, 72 h; for CC50: read-out: LC50 (the source's name). The class given is functional. The method, boiled down:
as §1

Another series has as its system MCF7. The series can be described thus: Cytotoxicity against human MCF7 cells after 72 hrs by MTT assay. The settings on record: MCF7, 72 h. The format is functional. A digest of the protocol:
as §1

Series [2] can be described thus: Cytotoxicity against human 184B5 cells after 72 hrs by MTT assay. To be noted: for GI50 at 72 h: 184B5 cells; for LC50 / TGI: 184b5, 72 h. The class given is cell-based. A digest of the protocol:
as §1

A short description of series [3]: Cytotoxicity against human BEAS2B cells after 72 hrs by MTT assay. The class given is cell-based, BEAS-2B. The settings on record: for GI50 at 72 h: BEAS2B cells; for LC50 / TGI: beas-2b, 72 h. The method, boiled down:
as §1

For the molecule `CSc1nc(NCCCCc2ccccc2)c2ccccc2n1`, the GI50 in the series on CCRF-CEM was 47 µM; with HT-29, more than 100 µM; in series [1], more than 100 µM; with MCF7, 32 µM. The TGI in the series on CCRF-CEM is more than 100 µM; in the series with HT-29 it was more than 100 µM; in series [1] it was more than 100 µM; in the series on MCF7, 64 µM; in series [2], 53.55 µM; in series [3], more than 100 µM. Also, the CC50 (in the series on CCRF-CEM; in the series on HT-29; in series [1]) was more than 100 µM each time. In addition, the 50% lethal concentration (LC50) in the series with MCF7 is 95.9 µM; in series [2], 78.6 µM; in series [3], more than 100 µM. Also, the GI50 at 72 h was determined as 28.5 µM in series [2] and 6.81 µM in series [3].
Regarding `Sc1nc(NCc2ccccc2)c2ccccc2n1`, the GI50 came out at 82.4 µM in the series with CCRF-CEM, 10.1 µM in the series with HT-29, 15.2 µM in series [1] and 27.2 µM with MCF7. Also, the TGI in the series on CCRF-CEM is more than 100 µM; in the series on HT-29 it was 63.5 µM; in series [1], more than 100 µM; in the series on MCF7 it was more than 100 µM; in series [2], more than 100 µM; in series [3], more than 100 µM. For the same molecule, the CC50 (in the series with CCRF-CEM; in the series with HT-29; in series [1]) was more than 100 µM throughout. For the same molecule, the LC50 (in the series on MCF7; in series [2]; in series [3]) was more than 100 µM in each case. The values for the GI50 at 72 h in series [2] and in series [3] were 49.6 µM and 66.3 µM, respectively.
`CCCCC[Se]c1nc(NCc2ccc(SC)cc2)c2ccccc2n1`: the GI50 with CCRF-CEM amounted to 35 µM; in the series on HT-29 it was 83.6 µM; in series [1], 40.4 µM; with MCF7, 34.7 µM. Also, the TGI in the series with CCRF-CEM was 83.9 µM; in the series on HT-29, more than 100 µM; in series [1], 81.3 µM; in the series on MCF7, 65 µM; in series [2], more than 100 µM; in series [3] it was 88.21 µM. The CC50 (in the series with CCRF-CEM; in the series on HT-29; in series [1]) was more than 100 µM in each case. The LC50 was 95.3 µM in the series with MCF7, more than 100 µM in series [2] and more than 100 µM in series [3]. For the same molecule, the GI50 at 72 h in series [2] came to 57.4 µM; in series [3], 34.7 µM.
Regarding `COc1ccc(CNc2nc(SC)nc3ccccc23)cc1`, the GI50 was 93.7 µM with CCRF-CEM, 70.2 µM with HT-29, 93.7 µM in series [1] and 30.9 µM with MCF7. The TGI with CCRF-CEM is more than 100 µM; in the series on HT-29 it was more than 100 µM; in series [1] it was more than 100 µM; in the series with MCF7, 85.1 µM; in series [2], more than 100 µM; in series [3], 96.24 µM. Moreover, the CC50 (in the series on CCRF-CEM; with HT-29; in series [1]) was more than 100 µM throughout. The LC50 (in the series with MCF7; in series [2]; in series [3]) was more than 100 µM in each case. In addition, the GI50 at 72 h in series [2] came to 85.6 µM; in series [3], 21.7 µM.
`CSc1nc(NCCCCCO)c2ccccc2n1`: the GI50 with CCRF-CEM was more than 100 µM; with HT-29, more than 100 µM; in series [1], 31.4 µM; in the series with MCF7 it was 62 µM. The TGI in the series on CCRF-CEM was more than 100 µM; in the series with HT-29, more than 100 µM; in series [1], 71.4 µM; with MCF7, more than 100 µM; in series [2], more than 100 µM; in series [3], 99.35 µM. The CC50 (in the series with CCRF-CEM; in the series on HT-29; in series [1]) was more than 100 µM throughout. For the same molecule, the LC50 (in the series on MCF7; in series [2]; in series [3]) was more than 100 µM throughout. For the same molecule, the values for the GI50 at 72 h in series [2] and in series [3] were 49.9 µM and 39.3 µM, respectively.
With `C[Se]c1nc(NCc2ccccc2)c2ccccc2n1`, the GI50 was determined as 39.8 µM in the series with CCRF-CEM, 42.8 µM with HT-29, 74.6 µM in series [1] and 15.8 µM in the series on MCF7. Moreover, the TGI in the series on CCRF-CEM is 61.6 µM; with HT-29, 81 µM; in series [1], more than 100 µM; in the series with MCF7, 67 µM; in series [2], 12.41 µM; in series [3], 36.96 µM. Further, the CC50 in the series with CCRF-CEM was 83.5 µM; with HT-29, more than 100 µM; in series [1], more than 100 µM. In addition, the 50% lethal concentration (LC50) in the series with MCF7 was more than 100 µM; in series [2], 73.66 µM; in series [3], 78.3 µM. Further, the GI50 at 72 h in series [2] is 3.72 µM; in series [3] it was 0.57 µM.
With `COc1ccc(CNc2nc([Se]C)nc3ccccc23)cc1`, the GI50 in the series on CCRF-CEM was more than 100 µM; in the series on HT-29 it was 73.6 µM; in series [1] it was 33 µM; in the series with MCF7, 42.2 µM. Besides, the TGI is more than 100 µM with CCRF-CEM; more than 100 µM in the series on HT-29; more than 100 µM in series [1]; 98.6 µM in the series with MCF7; more than 100 µM in series [2]; more than 100 µM in series [3]. The CC50 (in the series on CCRF-CEM; with HT-29; in series [1]) was more than 100 µM throughout. The median lethal concentration (LC50) (with MCF7; in series [2]; in series [3]) was more than 100 µM throughout. Also, the GI50 at 72 h was 75.6 µM in series [2] and more than 100 µM in series [3].
For `CCCCC[Se]c1nc([Se]CCCCC)c2cccnc2n1`, the GI50 in the series with CCRF-CEM is more than 100 µM; in the series with HT-29, more than 100 µM; in series [1], 15.2 µM; with MCF7, 40.8 µM. In addition, the TGI in the series on CCRF-CEM was more than 100 µM; in the series with HT-29, more than 100 µM; in series [1], 60.5 µM; in the series on MCF7, 67.7 µM; in series [2] it was more than 100 µM; in series [3], more than 100 µM. The CC50 (in the series on CCRF-CEM; with HT-29; in series [1]) was more than 100 µM each time. Besides, the LC50 is 94.6 µM in the series with MCF7, more than 100 µM in series [2] and more than 100 µM in series [3]. The GI50 at 72 h in series [2] is 52.8 µM; in series [3], more than 100 µM.
As for `[SeH]c1nc(NCc2ccccc2)c2ccccc2n1`, the GI50 in the series with CCRF-CEM is more than 100 µM; with HT-29, 62.2 µM; in series [1], 31.2 µM; in the series on MCF7, more than 100 µM. Further, the TGI with CCRF-CEM is more than 100 µM; in the series with HT-29, more than 100 µM; in series [1] it was more than 100 µM; with MCF7, more than 100 µM; in series [2] it was 63.63 µM; in series [3], more than 100 µM. Moreover, the CC50 (in the series with CCRF-CEM; in the series with HT-29; in series [1]) was more than 100 µM in each case. Besides, the LC50 (in the series on MCF7; in series [2]; in series [3]) was more than 100 µM each time. In addition, the GI50 at 72 h came out at 20.8 µM in series [2] and 3.54 µM in series [3].
`CSc1ccc(CNc2nc(SC)nc3ccccc23)cc1`: the GI50 in the series with CCRF-CEM is more than 100 µM; in the series with HT-29 it was 34.7 µM; in series [1], 7.22 µM; with MCF7 it was 47.3 µM. Besides, the TGI was more than 100 µM in the series with CCRF-CEM; more than 100 µM in the series on HT-29; 44.5 µM in series [1]; more than 100 µM with MCF7; more than 100 µM in series [2]; 59.11 µM in series [3]. The CC50 in the series with CCRF-CEM is more than 100 µM; with HT-29, more than 100 µM; in series [1], 89.1 µM. For the same molecule, the values for the LC50 (in the series on MCF7; in series [2]; in series [3]) were more than 100 µM, more than 100 µM and 95.93 µM, respectively. Further, the results for the GI50 at 72 h in series [2] and in series [3] were 22 µM and 22.7 µM, respectively.
Take `C[Se]c1nc(N)c2ccccc2n1`: the GI50 was 65.1 µM with CCRF-CEM, 27.6 µM with HT-29, 18 µM in series [1] and 46.5 µM in the series with MCF7. For the same molecule, the TGI in the series with CCRF-CEM was more than 100 µM; with HT-29, 74.8 µM; in series [1] it was 88.7 µM; with MCF7, more than 100 µM; in series [2] it was 59.04 µM; in series [3] it was 54.56 µM. Also, the CC50 (in the series on CCRF-CEM; in the series on HT-29; in series [1]) was more than 100 µM throughout. Besides, the LC50 in the series with MCF7 is more than 100 µM; in series [2] it was 93.68 µM; in series [3], 85.52 µM. The GI50 at 72 h in series [2] came to 24.4 µM; in series [3], 23.6 µM.
In the series on CCRF-CEM, `COc1cc([C@@H]2c3cc4c(cc3[C@@H](O[C@@H]3O[C@@H]5CO[C@@H](C)O[C@H]5[C@H](O)[C@H]3O)[C@H]3COC(=O)[C@H]23)OCO4)cc(OC)c1O` [ETOPOSIDE] gave a concentration for 50% growth inhibition (GI50) of 12.6 µM. Besides, the figures for the TGI in the series on CCRF-CEM, with HT-29 and in the series with MCF7 were 50.1 µM, more than 100 µM and more than 100 µM, respectively. For the same molecule, the CC50 with CCRF-CEM and with HT-29 was more than 100 µM each time.
With `[SeH]c1nc([SeH])c2cccnc2n1`, in series [1], it took 4.03 µM to inhibit growth by half (GI50), the TGI is 7.93 µM and the CC50 was 68.4 µM. In the series with MCF7, this molecule registered a GI50 of 9.83 µM, a 50% lethal concentration (LC50) of 82.7 µM and a TGI of 46.1 µM. In series [2], this molecule returned a GI50 at 72 h of 0.71 µM, a median lethal concentration (LC50) of 67.5 µM and a TGI of 8.26 µM.

Usually GI50 stands for the concentration giving 50% growth inhibition. Low readings indicate greater sensitivity of the cells, high ones lower sensitivity of the cells. The TGI is the concentration at which net growth stops. High values mean less potent growth arrest, low ones more potent growth arrest. What is called LC50 is the concentration lethal to half of the exposed cells or organisms. Read a low LC50 as a more lethal substance.

Source of the values: ChEMBL document CHEMBL1926588, “Sulfur and selenium derivatives of quinazoline and pyrido[2,3-d]pyrimidine: synthesis and study of their potential cytotoxic activity in vitro” (Eur J Med Chem, 2012).
